According to ChEMBL document CHEMBL1157119, “1-(2-(2,2,2-trifluoroethoxy)ethyl-1H-pyrazolo[4,3-d]pyrimidines as potent phosphodiesterase 5 (PDE5) inhibitors” (Bioorg Med Chem Lett, 2010):
Activity calls are given as the source filed them. The rule behind the calls is not given here.

Experiments:
[1] = biological target: cGMP-specific 3',5'-cyclic phosphodiesterase (Homo sapiens, UniProt O76074); test: Inhibition of PDE5
[2] = Selectivity ratio of IC50 for PDE6 to IC50 for PDE5
In short: (§1)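 The selectivity value is the IC50 at PDE11 or PDE6 divided by the IC50 at PDE5.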

[3] = Selectivity ratio of IC50 for PDE11 to IC50 for PDE5; in short: as §1
[4] = Metabolic stability in human liver microsomes assessed as compound remaining after 30 mins; assay type: ADME, Microsome; conditions: read-out: Stability
[5] = Half life in human liver microsomes; assay type: ADME, Microsome
[6] = Half life in Beagle dog at 0.2 mg/kg, iv; assay type: ADME, organism-based, Canis lupus familiaris; design: dose 0.2 mg/kg, route intravenous; conditions: in vivo
In short: (§2)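 Beagle dogs of about 10 kg were dosed at 0.2–0.5 mpk. From the plasma profile, terminal half-life was reported in h, clearance in mL/min/kg and steady-state volume of distribution in L/kg.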

[7] = Clearance in Beagle dog at 0.2 mg/kg, iv; assay type: ADME, organism-based, Canis lupus familiaris; design: dose 0.2 mg/kg, route intravenous; conditions: in vivo; in short: as §2
[8] = Volume of distribution at steady state in Beagle dog at 0.2 mg/kg, iv; assay type: ADME, organism-based, Canis lupus familiaris; design: dose 0.2 mg/kg, route intravenous; conditions: in vivo, read-out: Vdss; in short: as §2
Rattus norvegicus [9] = test: Antihypertensive activity in spontaneously hypertensive rat assessed as decrease of mean arterial blood pressure at 1.5 mg/kg, iv after 2 hrs; assay type: functional, Artery
In short: (§3)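 Spontaneously hypertensive rats received a single IV dose of 1.5 mg/kg. Mean arterial blood pressure was monitored after dosing, and the decrease in MAP was read at 2 h and 6 h post dose. Compound blood levels were also monitored, including the free fraction at 6 h.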

Rattus norvegicus [10] = test: Antihypertensive activity in spontaneously hypertensive rat assessed as decrease of mean arterial blood pressure at 1.5 mg/kg, iv after 6 hrs; assay type: functional, Artery; in short: as §3
Rattus norvegicus [11] = test: Antihypertensive activity in spontaneously hypertensive rat assessed as decrease of mean arterial blood pressure at 5 mg/kg, po; assay type: functional, Artery
In short: (§4)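 Spontaneously hypertensive rats were dosed orally, or IV in some cases, with compound levels and blood pressure monitored. The read-out was the decrease in mean arterial pressure (MAP), scored as + for a 10–15 mmHg drop and ++ for a drop of >15 mmHg. Oral dosing at 5 mg/kg was followed for up to 20 h post dose.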

Rattus norvegicus [12] = test: Antihypertensive activity in spontaneously hypertensive rat assessed as decrease of mean arterial blood pressure at 5 mg/kg, po up to 20 hrs; assay type: functional, organism-based; design: dose 5 mg/kg; conditions: Artery; in short: as §4
Rattus norvegicus [13] = species: Rattus norvegicus; test: Antihypertensive activity in spontaneously hypertensive rat assessed as decrease of mean arterial blood pressure; assay type: functional, Artery; in short: as §4
[14] = Inhibition of PDE6
hERG (KCNH2) = hERG (KCNH2) (Homo sapiens, UniProt Q12809); test: Displacement of [3H]dofetilide from human ERG expressed in HEK293 cells at 10 uM; assay type: cell-based; conditions: HEK293 cells that express human ERG, probe [3H]dofetilide
Sequence of hERG (KCNH2) (Q12809 whole entry): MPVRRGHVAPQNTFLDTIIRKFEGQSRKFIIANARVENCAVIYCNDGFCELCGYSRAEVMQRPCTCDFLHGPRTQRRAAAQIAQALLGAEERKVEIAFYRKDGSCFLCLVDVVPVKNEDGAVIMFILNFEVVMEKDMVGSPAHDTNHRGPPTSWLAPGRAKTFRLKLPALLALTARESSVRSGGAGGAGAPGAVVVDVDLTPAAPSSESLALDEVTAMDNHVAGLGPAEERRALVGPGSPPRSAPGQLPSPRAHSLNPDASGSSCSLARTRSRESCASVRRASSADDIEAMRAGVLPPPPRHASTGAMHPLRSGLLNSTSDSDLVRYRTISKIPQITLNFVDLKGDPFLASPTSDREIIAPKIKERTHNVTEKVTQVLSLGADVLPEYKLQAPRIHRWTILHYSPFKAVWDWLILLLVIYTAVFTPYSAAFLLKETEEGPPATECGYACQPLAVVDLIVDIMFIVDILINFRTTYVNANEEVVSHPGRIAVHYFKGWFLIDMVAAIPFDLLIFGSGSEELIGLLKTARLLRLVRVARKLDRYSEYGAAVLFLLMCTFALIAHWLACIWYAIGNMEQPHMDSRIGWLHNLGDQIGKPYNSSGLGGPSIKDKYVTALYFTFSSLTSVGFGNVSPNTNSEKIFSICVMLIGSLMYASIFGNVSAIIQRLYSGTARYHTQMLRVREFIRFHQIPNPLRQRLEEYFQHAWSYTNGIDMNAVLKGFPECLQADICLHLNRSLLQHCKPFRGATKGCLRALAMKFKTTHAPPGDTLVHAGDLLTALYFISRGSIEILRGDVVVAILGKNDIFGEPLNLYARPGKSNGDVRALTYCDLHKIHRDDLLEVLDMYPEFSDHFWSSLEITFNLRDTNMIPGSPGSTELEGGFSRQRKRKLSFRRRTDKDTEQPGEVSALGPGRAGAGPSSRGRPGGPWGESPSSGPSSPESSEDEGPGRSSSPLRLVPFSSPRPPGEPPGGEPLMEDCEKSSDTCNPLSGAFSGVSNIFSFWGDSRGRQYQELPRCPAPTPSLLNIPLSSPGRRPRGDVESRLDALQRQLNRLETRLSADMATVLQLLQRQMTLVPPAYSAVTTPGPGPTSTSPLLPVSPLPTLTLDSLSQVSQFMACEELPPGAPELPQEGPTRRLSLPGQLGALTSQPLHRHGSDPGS

[15] = biological target: Voltage-gated inwardly rectifying potassium channel KCNH2 (Homo sapiens, UniProt Q12809); test: Inhibition of human ERG expressed by patch clam electrophysiology assay
Sequence of Voltage-gated inwardly rectifying potassium channel KCNH2 (Q12809 whole entry): as above

SMILES | IC50 [1] [nM] | Ratio IC50 [2] | Ratio IC50 [3] | further results
Cc1nn(CCOCC(F)(F)F)c2c(Nc3ccncn3)nc(N3CCCNCC3)nc12 | 9.79 | 35 | 204 | –
CCc1nn(CCOCC(F)(F)F)c2c(Nc3ccccn3)nc(N3CCNCC3)nc12 | 0.65 | 150 | 450 | remaining at 0.5 h [4]: 91%
CCc1nn(CCOCC(F)(F)F)c2c(Nc3cc(C)ccn3)nc(N3CCNCC3)nc12 | 3.28 | 220 | 170 | remaining at 0.5 h [4]: 80%
CCCOCCn1nc(CC)c2nc(N3CCNCC3)nc(Nc3ccccn3)c21 | 0.3 | – | – | –
CCc1nn(CCOCC(F)(F)F)c2c(Nc3ccncn3)nc(N3CCCNCC3)nc12 | 3.15 | 69 | 635 | –
CCc1nn(CCOCC(F)(F)F)c2c(Nc3ccncn3)nc(N3CCOCC3)nc12 | 3.92 | 107 | 5100 | –
Cc1nn(CCOCC(F)(F)F)c2c(Nc3ccncn3)nc(N3CCN[C@@H](C)C3)nc12 | 0.94 | – | – | –
CCc1nn(CCOC(C)C)c2c(Nc3ccccn3)nc(N3CCNCC3)nc12 | 0.86 | 50 | 52 | –
CCc1nn(CCOCC(F)(F)F)c2c(Nc3ccncn3)nc(N(C)C3CCN(C)CC3)nc12 | 0.35 | 285 | 5650 | remaining at 0.5 h [4]: 31%
CCc1nn(CCOCC(F)(F)F)c2c(Nc3ccncn3)nc(N3CCN[C@H](C)C3)nc12 | 0.07 | – | – | half-life [5]: 0.7 h; half-life [6]: 5.1 h; clearance [7]: 18.5 mL/min/kg; Vd [8]: 7.8 L/kg; Activity (Rattus norvegicus [9]): 27 mmHg; Activity (Rattus norvegicus [10]): 23 mmHg; Activity (Rattus norvegicus [11]): 27 mmHg; Activity (Rattus norvegicus [12]): Active; Activity (Rattus norvegicus [13]): >15 mmHg
CCCc1nn(C)c2c(=O)[nH]c(-c3cc(S(=O)(=O)N4CCN(C)CC4)ccc3OCC)nc12 | – | – | – | IC50 [14]: 30 nM
CCc1nn(CCOCC(F)(F)F)c2c(Nc3ccncn3)nc(N3CCNC(=O)C3)nc12 | 2.96 | – | – | –
CCc1nn(CCOCC(F)(F)F)c2c(Nc3ccncn3)nc(NCCN)nc12 | 9.52 | > 210 | > 210 | –
Cc1nn(CCOCC(F)(F)F)c2c(Nc3ccncn3)nc(N3CCN[C@H](C)C3)nc12 | 0.14 | – | – | inhibition at 10 µM (hERG (KCNH2)): 24.7%; Activity (Rattus norvegicus [13]): >15 mmHg
CCOCCn1nc(CC)c2nc(N3CCNCC3)nc(Nc3cccc(C)n3)c21 | – | – | – | IC50 [14]: 946 nM
CCc1nn(CCOCC(F)(F)F)c2c(Nc3ccncn3)nc(N3CCNCC3)nc12 | 0.15 | – | – | Activity (Rattus norvegicus [13]): 10 mmHg
CCc1nn(CCOCC(F)(F)F)c2c(Nc3ccc(F)cc3)nc(N3CCNCC3)nc12 | 0.09 | – | – | –
CCc1nn(CCOCC(F)(F)F)c2c(Nc3ccncn3)nc(N3CCCN(C)CC3)nc12 | 6.48 | 309 | 287 | –
Cc1cccc(Nc2nc(N3CCNCC3)nc3c(C)nn(CCOCC(F)(F)F)c23)n1 | 0.78 | – | – | inhibition at 10 µM (hERG (KCNH2)): 40%; IC50 [15]: 560 nM
Cc1ccnc(Nc2nc(N3CCNCC3)nc3c(C)nn(CCOCC(F)(F)F)c23)c1 | 1.84 | 510 | 280 | remaining at 0.5 h [4]: 75%
CCc1nn(CCOCC(F)(F)F)c2c(Nc3cccc(C)n3)nc(N3CCNCC3)nc12 | 1.01 | – | – | –
